Experiment [1] deals with Rattus norvegicus. Briefly: Percent inhibition of gastric antisecretory activity in the pylorus-ligated rat at a dose of 100 mg/kg administered intraduodenally. As to conditions: Stomach, route intraduodenal. In kind it is functional. The procedure, abridged:
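Fasted rats in groups of six, pylorus ligated under ether anaesthesia (Shay method); compound in 1% carboxymethylcellulose, or vehicle alone, given intraduodenally at 100 mg/kg. Stomach removed 7 h after abdominal closure. Gastric juice volume measured, and free acid titrated with 0.1 N NaOH to pH 3.0. Hourly free-acid output per rat expressed as percent inhibition versus vehicle controls.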

Experiment [2] has as its system Rattus norvegicus. Briefly: Antiulcer activity in male Donry rat for 50% inhibition of aspirin induced gastric lesions after intraduodenal administration. In kind it is functional. The note with it: Stomach. The procedure, abridged:
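Aspirin ulcer model. Male Donryu rats of 200–220 g were food-deprived 24 h, ten per group, pylorus-ligated, then dosed intraduodenally. Ten min later they received oral aspirin 100 mg/kg in 1% carboxymethylcellulose. At 7 h the summed lengths of glandular lesions gave the ulcer index (mm). ED50 by Litchfield–Wilcoxon.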

Experiment [3] is filed under the species Rattus norvegicus. Briefly: animal or person. The note with it: Stomach, intraduodenal.
The species named for experiment [4] is Rattus norvegicus. Briefly: animal or person. The note with it: Stomach, intraduodenal. This is another data set of the same source.

The text below walks through data of ChEMBL document CHEMBL1122117, “Pyridazinones. 1. Synthesis and antisecretory and antiulcer activities of thio amide derivatives” (1982).

Structures are written as SMILES.

In general, inhibition in vivo refers to the drop in the measured response relative to a control, in per cent. Read a high inhibition in vivo as a strong effect. The compound `O=c1ccc(-c2ccccc2)nn1CC/C(S)=N/CO` showed an inhibition in vivo at 100 mg/kg in experiment [1] of 5.1%.

Broadly, the ED50 is the midpoint of the dose-response relation. A high value points to weaker potency. As to `CN1[C@@H]2CC[C@H]1C[C@@H](OC(=O)C(CO)c1ccccc1)C2.O=S(=O)(O)O` (some centres undefined) [ATROPINE SULFATE], the ED50 came out at 4.5 mg/kg in experiment [2], 1.1 mg/kg in experiment [3] and 0.9 mg/kg in experiment [4].
